Experimental data reported in ChEMBL document CHEMBL1150169, “Fatty acid synthase inhibitors from plants: isolation, structure elucidation, and SAR studies” (J Nat Prod, 2002).
In brackets after ≈: the same amount, converted by molar mass.

Legend:
Cryptococcus neoformans = assay: Antifungal activity against Cryptococcus neoformans ATCC 90113; assay type: functional, organism-based
[1] = Inhibition of Saccharomyces cerevisiae fatty acid synthase
Method in brief: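 Yeast FAS semipurified by 50% ammonium sulfate precipitation of lysate (pH 6.6 phosphate, EDTA, DTT, protease inhibitors), dialyzed, and diluted to 250 mOD/min/mL. Samples preincubated with enzyme 30 min at room temperature, then mixed 1:1 with mix of 1 mM malonyl CoA and NADPH, 40 µM acetyl CoA, and 2 mM DTT. A340 read kinetically; rate over initial 2 min. IC50 from dose-response curves.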

Candida albicans = assay: Antifungal activity against Candida albicans ATCC 90028; assay type: functional, organism-based

Row | IC50 (Cryptococcus neoformans) [µg/mL] | IC50 [1] [µg/mL] | IC50 (Candida albicans) [µg/mL] | SMILES
1 | > 50 | 25 (≈ 45.2 µM) | > 50 | COc1cc(O)c2c(=O)cc(-c3ccc(O)cc3)oc2c1-c1cc(-c2cc(=O)c3c(O)cc(O)cc3o2)ccc1O [SOTETSUFLAVONE]
2 | > 50 | > 50 | > 50 | CC1(C)CC[C@]2(C(=O)O)CC[C@]3(C)C(=CC[C@@H]4[C@@]5(C)C[C@@H](O)[C@H](O)[C@@](C)(CO)[C@@H]5[C@H](O)C[C@]43C)[C@@H]2C1 [TERMINOLIC ACID]
3 | > 50 | 38 (≈ 83.2 µM) | > 50 | C[C@H]1[C@H](C)CC[C@]2(C(=O)O)CC[C@]3(C)C(=CC[C@@H]4[C@@]5(C)CC[C@H](O)C(C)(C)[C@@H]5CC[C@]43C)[C@H]12 [URSOLIC ACID]
